Screens: PubChem, several laboratories
Rows were chosen to be rich in hits. Some 1.9% of all compounds tested hit in one or more screens of this group.
SR-BI uptake up: enhances SR-BI lipid uptake from DiI-HDL | CHO ldlA[mSR-BI] cells, DiI-HDL uptake fluorescence, 3 h; 100 = double the neutral-control signal | activation, % at 12.5 µM | 0.096% of 320,000 active | AID 504775;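 active means mean replicate activation of at least 60% and every replicate at or above 60%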;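 further: 0% = median plate neutral-control signal and 100% = twice that signal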
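Test system: SR-BI-overexpressing, LDLR-lacking CHO cells; Also added: labelled HDL, 10 µg/mL; Measured by: bottom-read cell fluorescence after medium removal, ex 550/em 595 nm; Timing: 3 h uptake period with compound, 37 °C; Buffer or medium: F12, 0.5% BSA, 25 mM HEPES; Doses: single compound concentration, delivered by pin transfer.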
SR-BI HDL uptake: mouse SR-BI HDL lipid transfer inhibition. Q61009. ldlA[mSR-BI] CHO cells, DiI-HDL uptake fluorescence, 3 h. inhibition, % at 12.5 µM. 0.96% of 320,000 active;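 active means mean replicate inhibition of at least 70% and a set share of replicates each scoring 70 or more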;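 further: 0% = median of neutral control wells and 100% = median of positive control wells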
Rin1 Abl inh: blocks binding of human Rin1 to Abl. AID 588664. TR-FRET Rin1/Abl binding, biochemical. inhibition, % at 7.35 µM. 0.4% of 360,000 active; in the data active means inhibition above about 5%, passing the limit was not always enough
GRK2 inh: blocks RNA aptamer binding to human GRK2. inhibition of aptamer binding, % at 10 µM. bead flow cytometry, FAM-aptamer displacement from GRK2. P25098. 0.59% of 330,000 active;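 active means inhibition of aptamer binding above 40%, roughly 3 SD of noise, on plates passing a quality check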;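 further: median bead fluorescence of bound FAM aptamer so fluorescent compounds give negative values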
Target sequence (P25098 whole entry, looked up): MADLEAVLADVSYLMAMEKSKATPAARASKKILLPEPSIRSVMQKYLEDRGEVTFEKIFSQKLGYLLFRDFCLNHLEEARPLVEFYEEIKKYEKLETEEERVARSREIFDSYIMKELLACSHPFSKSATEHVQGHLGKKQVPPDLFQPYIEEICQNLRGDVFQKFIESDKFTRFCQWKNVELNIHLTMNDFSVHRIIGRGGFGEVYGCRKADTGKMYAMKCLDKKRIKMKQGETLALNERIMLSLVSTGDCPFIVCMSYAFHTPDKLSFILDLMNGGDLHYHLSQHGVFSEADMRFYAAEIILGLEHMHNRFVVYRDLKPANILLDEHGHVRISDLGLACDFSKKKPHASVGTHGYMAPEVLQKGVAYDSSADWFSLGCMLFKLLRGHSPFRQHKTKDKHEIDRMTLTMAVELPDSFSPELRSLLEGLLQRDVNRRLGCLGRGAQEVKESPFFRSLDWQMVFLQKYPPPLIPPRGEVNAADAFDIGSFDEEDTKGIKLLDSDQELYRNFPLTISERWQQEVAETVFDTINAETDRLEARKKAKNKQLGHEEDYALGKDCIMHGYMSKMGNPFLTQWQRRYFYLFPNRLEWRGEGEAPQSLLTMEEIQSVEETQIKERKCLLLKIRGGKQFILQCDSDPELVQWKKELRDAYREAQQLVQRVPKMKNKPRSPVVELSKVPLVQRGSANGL
* = called active by the depositor; / = not tested or not shown.

SMILES	SR-BI uptake up	SR-BI HDL uptake	Rin1 Abl inh	GRK2 inh
COC(=O)c1cc(OC)c(OC)cc1NC(=O)c1cccc(C)c1	-81	81*	0	0
CCN(CC)C(=O)Cn1cc(S(=O)(=O)CC(=O)Nc2ccccc2F)c2ccccc21	-26	26	-3	4
C/C(=N\Nc1ccc([N+](=O)[O-])cc1)c1ccc(C#N)cc1	-78	78*	0	0
COc1ccc(-c2csc(NC(=O)c3ccccc3NS(=O)(=O)c3ccc(C)cc3)n2)cc1	-93	93*	2	3
COc1ccc(-n2nc3c(c2NC(=O)c2ccc(S(=O)(=O)N4CCOCC4)cc2)CS(=O)C3)cc1 (centres undefined)	68*	-68	4	0
COC(=O)c1c(NC(=O)c2ccccc2)sc2c1CC(C)(C)OC2	-73	73*	2	0
COc1ccc2c(c1)C(=O)N1[C@H]3c4cc(Cl)ccc4OC[C@@H]3[C@H](c3ccccc3)[C@]1(C)C(=O)N2	-4	4	1	5
CCOc1ccc2[nH]c(C(=O)N/N=C/c3ccccc3OC)cc2c1	-43	43	-2	2
CC[C@]12c3[nH]c4cc(-c5ccco5)ccc4c3CCN1C(=O)[C@@H](CC(=O)NCCc1ccccn1)C[C@@H]2C(=O)N1CCN(C(=O)c2ccco2)CC1	-2	2	-2	43*
Cc1cc(OCC(=O)NNC(=O)c2cccnc2)cc(C)c1Cl	4	-4	-2	2
O=C(Nc1ccc(-c2csc(Nc3ccc(Cl)cc3)n2)cc1)c1cc([N+](=O)[O-])cc(C(F)(F)F)c1	-106	106*	1	0
Cc1c(C(=O)N/N=C/c2c(O)ccc3ccccc23)nnn1-c1nonc1N	-10	10	3	2
Cc1ccnc(SC2CC(=O)N(c3ccc(F)cc3)C2=O)n1 (centres undefined)	344*	-344	-2	0
Cn1nc(-c2ccc(Cl)cc2)c2cc(C(=O)NCCN3CCOCC3)sc21	-86	86*	-1	0
Cc1ccc(/C=C/c2nc3ccccc3s2)s1	-101	101*	-4	0
CCc1nc2ccc(C(=O)Nc3cccc(OCC(=O)N(C)C)c3)cn2c1N(C=O)Cc1ccc(OC)cc1	/	/	1	/
COc1cc(C2CC(=O)Oc3cc(C)cc(C)c32)cc(OC)c1OC (centres undefined)	6	-6	0	0
Cc1ccc(C)n1-c1ccc(C(=O)O)cc1	/	/	/	82*
CC1=C(C(=O)N(C)C)CC(CC(=O)NCc2cccc3ccccc23)C(=O)N1Cc1ccc(F)cc1 (centres undefined)	/	/	3	/
Cc1ccc2c(CC(=O)NNC(=O)c3ccccc3O)coc2c1	-106	106*	2	2
COc1cccc(OC)c1C(=O)Nc1ccc2c(c1)N(S(=O)(=O)c1cccs1)CCC2	-77	77*	-3	8
CC1CCN(C(=O)C(C)Sc2nc(-c3ccccc3)cc(C(F)(F)F)n2)CC1 (centres undefined)	-87	87*	0	0
Oc1ccccc1/C=N/NC(=S)NC1CC2CC1C1C=CCC21 (centres undefined)	-85	85*	2	0
CC1CC1C(=O)Nc1ccc(S(=O)(=O)N2CCCCC2)cc1 (centres undefined)	23	-23	0	/
Cc1cccc(C(=O)c2c(N)sc3c2CCC(C)C3)c1 (centres undefined)	-73	73*	-4	0
SMILES	SR-BI uptake up	SR-BI HDL uptake	Rin1 Abl inh	GRK2 inh
O=C(Nc1cc(Cl)ccc1Cl)N1CCCC1	0	0	1	6
Cc1ccc(Cn2cc(/C=N/NC(=O)Cc3nnc(NC(=O)c4ccc(C)cc4)s3)c3ccccc32)cc1	-78	78*	1	0
COc1cccc(CNC(=O)c2ccc(F)c(S(=O)(=O)N3CCCCC3)c2)c1	/	/	6	/
CNC(=O)c1c(O)c2cccc3c2n(c1=O)CC3	29	-29	2	0
CN=C1S/C(=C\c2ccc(OCC(=O)OC)c(OC)c2)C(=O)N1C	441*	-441	-6	0
COc1ccc(OC)c(/C=N/NC(=O)c2cc3c(OC)c(OC)ccc3[nH]2)c1	-72	72*	1	0
C/C(=N\N1C(=O)c2ccccc2NC1c1ccco1)c1ccccc1O (centres undefined)	86*	-86	-1	6
COc1ccc(-c2cc(-c3cc(F)ccc3O)[nH]n2)cc1OC	-72	72*	7	1
Cc1occc1C(=O)Nc1sc2c(c1C(N)=O)CCCCC2	-73	73*	-4	3
O=C(Nc1ccccc1)C1=C(O)CC(c2ccco2)CC1=Nc1ccccc1 (centres undefined)	-49	49	-2	3
